Experimental data as given in ChEMBL document CHEMBL3091459, “Inhibitory effect of the gallotannin corilagin on dextran sulfate sodium-induced murine ulcerative colitis” (J Nat Prod, 2013).
The source made the active and inactive calls. No cut-off for these calls is given here.

What was measured:
Type in all cases: functional, organism-based
Mus musculus [1] = assay: Antiulcerative colitis activity in C57BL/6 mouse assessed as attenuation of DSS-induced inflammatory cell infiltration at 7.5 to 30 mg/kg, ip qd administered on day 6 to 12 post DSS-challenge measured on day 13 by hematoxylin/eosin staining-based assay
Outline: (§1)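 DSS colitis (2.0% in drinking water, 5 days) in male C57BL/6 mice treated ip once daily days 6–12, n = 8. Day 13 colons opened, washed in ice-cold PBS, fixed overnight in 4% paraformaldehyde, paraffin-embedded. 5 μm sections stained with H&E and scored histologically, including inflammation severity.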

Mus musculus [2] = assay: Antiulcerative colitis activity in C57BL/6 mouse assessed as attenuation of DSS-induced lesions formation at 7.5 to 30 mg/kg, ip qd administered on day 6 to 12 post DSS-challenge measured on day 13 by hematoxylin/eosin staining-based assay; outline: as §1
Mus musculus [3] = assay: Antiinflammatory activity in ip dosed C57BL/6 mouse assessed as reduction of DSS-induced IL-1beta production in colon administered qd on day 6 to 12 post DSS-challenge measured on day 13 by ELISA
Outline: (§2)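 Colitis induced in male C57BL/6 mice with 2.0% (w/v) DSS drinking water for days 0–5, then ip once daily days 6–12 (saline vehicle); 8 mice/group. Day 13: colon homogenized in phosphate buffer with Tween-20, PMSF, benzethonium chloride, EDTA and aprotinin, spun 16000g 15 min at 4 °C. TNF-α, IL-1β, IL-6 and IL-10 measured by ELISA, normalized to Bradford protein, reported as pg/mg.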

Mus musculus [4] = assay: Antiinflammatory activity in DSS-induced acute colitis C57BL/6 mouse model assessed as upregulation of IkappaB-alpha protein expression at 15 to 30 mg/kg, ip qd administered on day 6 to 12 post DSS-challenge measured on day 13 by Western blotting analysis
Outline: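 Male C57BL/6 mice received 2.0% DSS water for 5 days, then daily ip dosing in saline on days 6–12. On day 13, colon tissue was homogenized in ice-cold RIPA (0.1 g/mL). 50 μg protein was blotted on nitrocellulose and probed for IκBα overnight at 4 °C. ECL detection, normalized to β-actin by densitometry; n = 5.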

Mus musculus [5] = assay: Antiulcerative colitis activity in C57BL/6 mouse assessed as recovery of DSS-induced body weight loss at 7.5 to 30 mg/kg, ip qd administered on day 6 to 12 post DSS-challenge measured on day 8
Outline: (§3)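 In male C57BL/6 mice given 2.0% (w/v) DSS in drinking water days 0–5, then dosed ip daily days 6–12 (n = 8), body weight was checked daily. Change was also taken as weight before induction minus weight just before sacrifice on day 13.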

Mus musculus [6] = assay: Antiulcerative colitis activity in C57BL/6 mouse assessed as inhibition of DSS-induced shortening of colon length at 30 mg/kg, ip qd administered on day 6 to 12 post DSS-challenge measured on day 13; parameters: dose 30 mg/kg
Outline: (§4)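 Mice (male C57BL/6, 20–24 g) drank 2.0% DSS for 5 days. Animals with weight loss, diarrhea and bleeding on day 6 were randomized and given ip doses once daily to day 12, saline as vehicle; n = 8. Colon length was measured after sacrifice on day 13.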

Mus musculus [7] = assay: Antiinflammatory activity in ip dosed C57BL/6 mouse assessed as reduction of DSS-induced IL-6 production in colon administered qd on day 6 to 12 post DSS-challenge measured on day 13 by ELISA; outline: as §2
Mus musculus [8] = assay: Antiapoptotic activity in C57BL/6 mouse assessed as reduction of DSS-induced cleaved caspase-9 level in colon at 7.5 to 30 mg/kg, ip qd administered on day 6 to 12 post DSS-challenge measured on day 13 by Western blotting analysis
Outline: (§5)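 Male C57BL/6 mice (7–8 wk) given 2.0% (w/v) DSS in drinking water days 0–5. Colitic mice were selected on day 6 and dosed ip once daily, days 6–12, saline vehicle; n = 8/group. Day 13: colon homogenized in RIPA, 50 μg protein run on 10–12% SDS-PAGE. Blots probed for cleaved caspase-3/-9, detected by ECL, β-actin for loading, densitometry; n = 5.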

Mus musculus [9] = assay: Antiinflammatory activity in ip dosed C57BL/6 mouse assessed as reduction of DSS-induced TNF-alpha production in colon administered qd on day 6 to 12 post DSS-challenge measured on day 13 by ELISA; outline: as §2
Mus musculus [10] = assay: Antiinflammatory activity in DSS-treated C57BL/6 mouse assessed as effect on IL-10 production in colon at 7.5 to 30 mg/kg, ip qd administered on day 6 to 12 post DSS-challenge measured on day 13 by ELISA; outline: as §2
Mus musculus [11] = assay: Antiulcerative colitis activity in C57BL/6 mouse assessed as attenuation of DSS-induced crypt destruction at 7.5 to 30 mg/kg, ip qd administered on day 6 to 12 post DSS-challenge measured on day 13 by hematoxylin/eosin staining-based assay; outline: as §1
Mus musculus [12] = assay: Antiulcerative colitis activity in DSS-induced acute colitis C57BL/6 mouse model assessed as decrease in disease activity index at 15 to 30 mg/kg, ip qd administered on day 6 to 12 post DSS-challenge measured on day 13
Mus musculus [13] = assay: Antiulcerative colitis activity in C57BL/6 mouse assessed as recovery of DSS-induced body weight loss at 7.5 to 30 mg/kg, ip qd administered on day 6 to 12 post DSS-challenge measured on day 9; outline: as §3
Mus musculus [14] = assay: Antiapoptotic activity in C57BL/6 mouse assessed as reduction of DSS-induced cleaved caspase-3 level in colon at 7.5 to 30 mg/kg, ip qd administered on day 6 to 12 post DSS-challenge measured on day 13 by Western blotting analysis; outline: as §5
Mus musculus [15] = assay: Antiulcerative colitis activity in ip dosed C57BL/6 mouse assessed as inhibition of DSS-induced shortening of colon length administered qd on day 6 to 12 post DSS-challenge measured on day 13; outline: as §4
Mus musculus [16] = assay: In vivo inhibition of myeloperoxidase activity in colon homogenates of DSS-induced acute colitis C57BL/6 mouse model at 7.5 to 30 mg/kg, ip qd administered on day 6 to 12 post DSS-challenge measured on day 13
Outline: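 Day 13 colons from DSS-colitic male C57BL/6 mice (2.0% DSS for 5 days; ip daily days 6–12; n = 8) were homogenized in 0.5% HTAB (1 mL/100 mg) and spun 19000g 15 min at 4 °C. Supernatant was mixed with 50 mmol pH 6.0 phosphate buffer containing 0.0005% o-dianisidine and 0.1% H2O2. Rate of OD460 change at 25 °C was read and expressed as units/g wet tissue.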

O=C(O[C@@H]1O[C@@H]2COC(=O)c3cc(O)c(O)c(O)c3-c3c(cc(O)c(O)c3O)C(=O)O[C@H]([C@H]1O)[C@@H]2O)c1cc(O)c(O)c(O)c1
Activity (Mus musculus [1]): Active
Activity (Mus musculus [2]): Active
Activity (Mus musculus [3]): Dose-dependent effect
Activity (Mus musculus [4]): Active
Activity (Mus musculus [5]): Active
inhibition (Mus musculus [6]): Active
Activity (Mus musculus [7]): Dose-dependent effect
Activity (Mus musculus [8]): Active
Activity (Mus musculus [9]): Dose-dependent effect
Activity (Mus musculus [10]): inactive
Activity (Mus musculus [11]): Active
Activity (Mus musculus [12]): Active
Activity (Mus musculus [13]): Active
Activity (Mus musculus [14]): Active
inhibition (Mus musculus [15]): Dose-dependent effect
inhibition (Mus musculus [16]): Active
